Test results: ChEMBL document CHEMBL4196194, “De Novo Design of α-Helical Lipopeptides Targeting Viral Fusion Proteins: A Promising Strategy for Relatively Broad-Spectrum Antiviral Drug Discovery” (J Med Chem, 2018)
Calls of active or inactive are those of the source. The rule behind the calls is not given here. Where a SMILES comes first, the peptide text is derived from it. [ ]: non-standard residue; d: D form. The star is where a group is joined. Palmitoyl = CCCCCCCCCCCCCCCC(=O)*; X1 = O=[N+]([O-])c1ccc(*)c2onnc12; βAla = NCCC(=O)O

Experiments:
[1] = Drug distribution in acidic vesicles intracellular compartments of MDCK cells incubated for 1 hrs by LysoTracker Red DND-99 staining based confocal microscopy; type: ADME, cell-based, Canis lupus familiaris; settings: dog
Summary of the method: (§1)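 MDCK cells were pre-stained with 100 nM LysoTracker Red for 1.5 h and washed. They were then given 5 μM NBD-labelled lipopeptide in phenol-red-free DF-12 at 37 °C, 5% CO2. Confocal imaging with a 20× objective was done at 10 min, 30 min, 1 h, 2 h and 4 h. Peptide was read in the FITC channel and acidic compartments in the red channel, with colocalization assessed on merged images.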

[2] = Drug distribution in acidic vesicles intracellular compartments of MDCK cells incubated for 4 hrs by LysoTracker Red DND-99 staining based confocal microscopy; type: ADME, cell-based, Canis lupus familiaris; settings: dog; summary of the method: as §1
[3] = system: Influenza A virus; assay: Antiviral activity against Influenza A virus (A/Puerto Rico/8/1934(H1N1)) infected in HEK293T cells assessed as inhibition of viral replicon activity incubated for 30 hrs by dual-Glo luciferase assay; type: functional, organism-based
Summary of the method: (§2)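 HEK293T cells (2.5 × 10^4/well) transfected with plasmids for NP, PB1, PB2, PA plus p0LN-S-Luc firefly and pRL-SV40 Renilla reporters; serially diluted compound added 6 h post-transfection, luciferase read after 30 h by Dual-Glo. Activity = firefly/Renilla ratio; % inhibition normalized to positive and negative controls, curve-fitted; three independent measurements.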

[4] = system: Influenza A virus; assay: Antiviral activity against influenza A virus Hong Kong/8/1968(H3N2) infected in HEK293T cells assessed as inhibition of viral replicon activity incubated for 30 hrs by dual-Glo luciferase assay; type: functional, organism-based; summary of the method: as §2
[5] = Drug distribution in cell membrane of MDCK cells incubated for 0.5 hrs by confocal microscopy; type: ADME, cell-based, Canis lupus familiaris; settings: dog; summary of the method: as §1

CCCCCCCCCCCCCCCC(=O)NCCCC[C@H](NC(=O)CCNC(=O)[C@H](CCCCN)NC(=O)[C@H](CCCCN)NC(=O)[C@H](CCC(N)=O)NC(=O)[C@@H](NC(=O)[C@H](CCC(=O)O)NC(=O)[C@H](CCC(=O)O)NC(=O)[C@@H](NC(=O)[C@H](CCCCN)NC(=O)[C@H](CCCCN)NC(=O)[C@H](CCC(N)=O)NC(=O)[C@@H](NC(=O)[C@H](CCC(=O)O)NC(=O)[C@H](CCC(=O)O)NC(=O)[C@@H](NC(=O)[C@H](CCCCN)NC(=O)[C@H](CCCCN)NC(=O)[C@H](CCC(N)=O)NC(=O)[C@@H](NC(=O)[C@H](CCC(=O)O)NC(=O)[C@H](CCC(=O)O)NC(=O)[C@@H](NC(=O)[C@H](CCCCN)NC(=O)[C@H](CCCCN)NC(=O)[C@H](CCC(N)=O)NC(=O)[C@@H](NC(=O)[C@H](CCC(=O)O)NC(=O)[C@H](CCC(=O)O)NC(=O)[C@@H](NC(=O)[C@H](CCCCN)NC(=O)[C@H](CCCCN)NC(=O)[C@H](CCC(N)=O)NC(=O)[C@@H](NC(=O)[C@H](CCC(=O)O)NC(=O)[C@H](CCC(=O)O)NC(=O)[C@@H](NC(=O)CCNc1ccc([N+](=O)[O-])c2nnoc12)[C@@H](C)CC)[C@@H](C)CC)[C@@H](C)CC)[C@@H](C)CC)[C@@H](C)CC)[C@@H](C)CC)[C@@H](C)CC)[C@@H](C)CC)[C@@H](C)CC)[C@@H](C)CC)C(N)=O ({X1-βAla}-IEEIQKKIEEIQKKIEEIQKKIEEIQKKIEEIQKK[βAla]K(Palmitoyl)-NH2)
Drug uptake [1]: Active
Drug uptake [2]: Active
inhibition [3]: Active
inhibition [4]: Active
Drug uptake [5]: Active
